Screening data deposited in PubChem BioAssay by The Scripps Research Institute Molecular Screening Center.
S1P1 ag pot = S1P1 agonists and agonism potentiators, primary screen, cell-based, primary and confirmation screens, CRE-bla reporter | Sphingosine 1-phosphate receptor 1 (Homo sapiens), P21453 | S1P1 CRE-bla cells, forskolin, beta-lactamase FRET, potentiator mode; S1P1 agonist co-added at EC20, 2 nM; 100% = saturating reference agonist, 0% = basal | activation, % at 9.5 µM | 0.57% of 56,000 active;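 active = activation above a cutoff set at the mean activation of all tested compounds plus 3 SD, cut at about 54% in these data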;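 also: forskolin at 4 µM as EC80 and the EC20 agonist is SEW2871; 100% = SEW2871 at its EC100 plus forskolin at EC80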
HTR1E antagonist = 5-HT1E receptor antagonists, primary screen, cell-based, HTS | 5-hydroxytryptamine receptor 1E (Homo sapiens), P28566 | CHO 5-HT1E Ga15 NFAT-bla reporter, FRET, antagonist | inhibition, % at 6 µM | 0.99% of 65,000 active | AID 571, 2007;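 active = inhibition above a set limit, the mean inhibition across every tested compound plus 3 SD, cut at about 29% in these data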;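 also: signal is the 460 over 535 nm emission ratio of beta-lactamase substrate; 0% = agonist plus DMSO wells and 100% = wells without agonist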
5HT1a antag = human 5-HT1a receptor antagonists, primary screen, cell-based, CHO, Ga15 NFAT-bla reporter. inhibition, % at 10 µM. CHO 5-HT1a Ga15 NFAT-bla reporter, antagonist mode. 0.68% of 62,000 active;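 active = inhibition above the mean of all tested compounds plus 3 SD, cut at about 43% in these data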;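 also: receptor stimulated by 5-CT agonist at 100 nM near EC80; beta-lactamase reporter measured by ratiometric fluorescence of a cleavable substrate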
Target sequence (P08908 whole entry, looked up): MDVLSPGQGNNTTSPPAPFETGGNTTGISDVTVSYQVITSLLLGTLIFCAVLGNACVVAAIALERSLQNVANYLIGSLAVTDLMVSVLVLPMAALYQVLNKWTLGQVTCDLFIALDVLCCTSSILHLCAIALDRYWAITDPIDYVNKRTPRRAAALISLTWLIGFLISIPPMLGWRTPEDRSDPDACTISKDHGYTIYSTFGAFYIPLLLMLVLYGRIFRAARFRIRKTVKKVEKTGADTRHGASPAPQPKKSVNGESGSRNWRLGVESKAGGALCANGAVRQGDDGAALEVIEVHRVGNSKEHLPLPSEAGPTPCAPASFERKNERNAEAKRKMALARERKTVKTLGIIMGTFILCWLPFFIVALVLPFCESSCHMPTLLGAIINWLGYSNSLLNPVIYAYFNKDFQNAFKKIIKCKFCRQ
5HT1a ag = human 5-HT1a receptor agonists, primary screen, cell-based, CHO, Ga15 NFAT-bla reporter; 5-hydroxytryptamine receptor 1A (Homo sapiens), P08908; CHO 5-HT1a Ga15 NFAT-bla reporter, FRET ratio; 0% basal, 100% maximal reference agonist; activation, % at 10 µM; 0.56% of 65,000 active;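 active = activation above the screen-wide mean activation plus 3 SD, cut at about 19% in these data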;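 also: 0% = DMSO wells and 100% = 5-CT at EC100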
S1P3 ag = human S1P3 receptor agonists, primary screen, cell-based, primary and confirmation, NFAT-BLA reporter. S1P3 NFAT-BLA reporter cells, agonism, FRET ratio; relative to 1 µM S1P, basal subtracted. 0.1% of 60,000 active. activation, % at 4.5 µM;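 active = activation above the screen-wide mean plus 3 SD, cut at about 4.5% in these data, passing the limit was not always enough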
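material = human S1P3 NFAT-BLA reporter CHO cells | schedule = 4 h compound at 37 °C, 2 h substrate at RT | measured by = fluorescent BLA substrate, ex 405 nm, em 460/535 nm ratio | controls = 1 µM S1P reference | replication = primary once, confirmation triplicate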
5HT1E ag = 5-HT1E receptor agonists, primary screen, cell-based, HTS; 5-hydroxytryptamine receptor 1E (Homo sapiens), P28566; CHO 5-HT1E Ga15 NFAT-bla reporter, FRET; 0% DMSO wells, 100% control agonist wells; activation, % at 6 µM; 0.69% of 65,000 active;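 active = activation above a set limit, the screen-wide mean activation plus 3 SD, cut at about 8.5% in these data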;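 also: 100% = positive control agonist at 1 µM giving full maximal response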
* = called active by the depositor; . = no result shown. Only some compounds are listed: those with a hit (about 3% of all), similar ones and a draw of the others.

SMILES	S1P1 ag pot	HTR1E antagonist	5HT1a antag	5HT1a ag	S1P3 ag	5HT1E ag
COc1ccccc1N1CCN(Cc2cccc(OC)c2O)CC1	.	5	32	3	-1	13*
CC1CC2(O)c3nonc3CCC2N1O (stereo not given)	-10	0	-11	-1	-1	0
O=C1C2CCCN2C(c2ccncc2)N1c1ccc(Cl)c(Cl)c1 (stereo not given)	-2	-5	-1	0	0	-1
CCn1nc(-c2ccccc2)nc2c(=O)n(C)c(=O)nc1-2	73*	101*	85*	9	-2	2
CC(C)[C@H]1C(=O)N2CCC[C@H]2[C@]2(O)O[C@](NC(=O)[C@@H]3C=C4c5cccc6[nH]cc(c56)C[C@H]4N(C)C3)(C(C)C)C(=O)N12	-38	-1	.	102*	18	4
Cc1nc2cc(C(F)(F)F)ccc2n1C1CCN(Cc2nnnn2Cc2ccc3c(c2)OCO3)CC1	16	37*	9	0	0	0
COc1ccc(C(=O)N2CCCC2=O)cc1	-11	0	-4	-1	0	0
COc1ccc(CC2C(=O)N(C)C(=O)N(C)C2=O)c(OC)c1	-46	-5	-52	22*	0	0
Nc1ccc(C2(c3ccc(N)cc3)CN3CCC2CC3)cc1	12	5	.	1	-6	-1
CCCCc1ccc2[nH]cc(CCN)c2c1	4	-3	-8	69*	0	106*
CN1C[C@H](CNC(=O)OCc2ccccc2)C[C@@H]2c3cccc4c3c(cn4C)C[C@H]21	-8	9	.	85*	50	22*
O=C(O)C12C3CCCC1C32c1ccccc1 (stereo not given)	5	-5	9	1	-2	-2
COc1ccc(Nc2ncc(C(=O)N3CCC4(CC3)OCCO4)c3ccccc23)cc1	3	-3	7	-2	-1	0
COc1ccc(CCC(=O)N2CCC3(CC2)OCCO3)cc1	9	14	16	-4	-1	-1
Cc1ccc2c(c1)C1CN(C)CCC1N2C(=O)c1ccc(Br)o1 (stereo not given)	.	-5	60*	-3	.	0
Nc1ccc(N2CCN(Cc3ccccc3Cl)CC2)c(Cl)c1	4	-8	3	0	-1	-1
COc1ccc(Cc2nccc3cc(OC)c(OC)cc23)cc1OC	8	41*	.	-3	2	0
COc1ccc(Cn2c(N)c(C(=O)NCc3ccco3)c3nc4ccccc4nc32)cc1OC	-125	19	33	3	4	2
CC1(C)C2CC=C(CN3CCC(O)CC3)C1C2 (stereo not given)	.	2	-2	-1	-1	0
CN(C)c1nc(OCCNC(=O)COc2ccc(Cl)cc2Cl)nc(N2CCCCC2)n1	.	102*	-3	-1	0	0
CC(=NCCN1CCCCC1)c1c(O)[nH]c(=O)[nH]c1=O	-12	-6	-11	1	0	-1
Cc1[nH]c2c(Cl)cccc2c1CCN	5	7	6	-1	-1	71*
Cc1c(N=Cc2c(O)n(CCc3ccc(F)cc3)c(=O)[nH]c2=O)c(=O)n(-c2ccccc2)n1C	10	-10	.	3	-4	0
Nc1c(C(=O)NC2CCCC2)c2nc3ccccc3nc2n1CC1CCCO1 (stereo not given)	-112	-8	-10	28*	8.2*	7
CC(C)(C)c1ccc(O)c(CN2CCN(c3ccccc3)CC2)c1	-38	-4	64*	-3	0	4
